Assay outcomes from PubChem.
A selection: hits, their analogues and other compounds. The true share with any hit is near 2.3%.
V1R ag counter = counter-screen for oxytocin receptor agonists: human V1a receptor agonists; CHO-V1R cells, Fluo-8 calcium fluorescence, agonist mode; 0% DMSO, 100% 3 nM vasopressin; activation, % at 3 µM; 320,000 tested, 0.25% active; AID 2797;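 active means activation above the mean activation of all tested compounds plus 3 SD, per screening run, cut at about 20% in these data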;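 further: signal is peak over basal fluorescence ratio across a 100 second FLIPR read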
TAAR1 antagonist = human TAAR1 antagonism; Q96RJ0; CHO RD-HGA16 TAAR1, Fluo-8 calcium fluorescence, antagonist; inhibition, % at 3 µM; 360,000 tested, 1.5% active;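 active means inhibition above a per-plate cutoff, the mean inhibition of test compounds on that plate plus 3 SD, cut at about 49% in these data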;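 further: 0% = DMSO plus EC80 beta-PEA response and 100% = DMSO alone without agonist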
Target sequence (Q96RJ0 whole entry, looked up): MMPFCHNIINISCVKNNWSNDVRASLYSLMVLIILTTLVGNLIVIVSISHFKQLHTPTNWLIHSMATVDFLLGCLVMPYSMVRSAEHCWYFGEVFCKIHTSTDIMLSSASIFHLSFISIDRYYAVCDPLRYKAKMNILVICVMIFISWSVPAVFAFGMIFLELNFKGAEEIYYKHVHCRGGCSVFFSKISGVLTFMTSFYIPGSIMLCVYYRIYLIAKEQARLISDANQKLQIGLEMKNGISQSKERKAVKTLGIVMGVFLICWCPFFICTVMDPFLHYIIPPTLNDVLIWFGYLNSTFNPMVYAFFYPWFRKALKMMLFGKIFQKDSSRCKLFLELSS
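Test system: hTAAR1-expressing CHO RD-HGA16 cells, Gα16-coupled; Probe or stimulus: EC80 β-phenethylamine stimulus; Compound dosing: single nominal final test compound concentration of 3 µM; Timing: 140 s kinetic read after compound, 140 s after agonist; Signal: Fluo-8 calcium-sensitive fluorescence; Measure: % inhibition of agonist calcium response; Controls: DMSO and EC80 PEA controls.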
OXTR ag = agonists of human oxytocin receptor. 320,000 tested, 0.32% active. CHO-OTR cells, Fluo-8 calcium fluorescence; normalized: DMSO 0%, oxytocin 100%. activation, % at 3 µM. P30559;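 active means activation above the mean of all tested compounds plus 3 SD, cutoff set per screening run, cut at about 20% in these data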;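 further: peak over basal fluorescence ratio from a 100 s FLIPR kinetic read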
OXTR potentiator = potentiates the human oxytocin receptor response; CHO-OTR cells, Fluo-8 calcium fluorescence, potentiator mode; 0% = oxytocin EC15, 100% = EC100; activation, % at 3 µM; 320,000 tested, 0.061% active; AID 2445;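 active means activation above that plate's cutoff, the mean activation of tested compounds plus 3 SD, cut at about 6.6% in these data, passing the limit was not always enough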;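 further: 100% uses oxytocin at 75 nM as the full agonist control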
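Assay system: CHO cell line stably expressing human OTR | Also added: Oxytocin at about EC15, sub-maximal agonist stimulus | Times: Compound 6 min at room temperature before oxytocin, 100 s read | Measured by: Fluo-8 intracellular calcium fluorescence, ex 470-495, em 515-575 nm | Controls: EC15 oxytocin alone as 0%, 75 nM oxytocin as 100%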
TAAR1 ag = agonists of human TAAR1; Q96RJ0; CHO RD-HGA16 TAAR1, Fluo-8 calcium fluorescence; vehicle wells 0%, saturating PEA agonist 100%; activation, % at 3 µM; 360,000 tested, 0.99% active; AID 624467;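 active means activation above the mean activation of all test compounds in the run plus 3 SD, cut at about 38% in these data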
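test system = CHO RD-HGA16 cells carrying human TAAR1 plus Gα16 | schedule = 17-24 h seeding, 75 min 37 °C dye, 30 min RT | compound dosing = 3 µM single concentration | control set = DMSO and PEA EC100 | replicates = n 1 | signal = Fluo-8 fluorescence, 5 s baseline then 140 s kinetic read | measure = percent activation vs PEA EC100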
Active calls of the source: *; / = no result shown.

SMILES	V1R ag counter	TAAR1 antagonist	OXTR ag	OXTR potentiator	TAAR1 ag
COc1ccc(-c2ccc3[nH]c4c(c3c2)CCN2C(=O)[C@@H]([C@H](C)O)[C@@H](N(C)C(=O)Nc3ccc(F)cc3)C[C@@H]42)cc1	/	49*	/	/	7
COc1ccc(CCn2c(-c3ccccc3)nc3c(c(=O)c4ccccc4n3C)c2=O)cc1	0	-20	0	2	-1
CC(=O)Nc1ccc(N/C(N)=N/c2nc(C)cc(C)n2)cc1	1	0	0	-8	1
CCOC(=O)c1sc(NC(=O)Nc2ccc(F)cc2)nc1C	12	62*	16	-13	10
CC(C)(C)OC(=O)CNC(=O)c1[nH]cnc1C(=O)Nc1ccc(CNC(=O)OC(C)(C)C)cc1	2	59*	-2	-12	27
COC(=O)C1=C(C)N(c2cccc(C)c2)C(=O)/C1=C\c1cccs1	0	-3	-2	-8	48*
CN(c1ccccc1)S(=O)(=O)c1cccc(NC(=O)c2cccc(C#N)c2)c1	5	66*	5	-12	21
COc1cc(OC)c(N(C)S(=O)(=O)c2cccc(C(=O)Nc3nc(C)cs3)c2)cc1Cl	2	51*	1	-7	8
CCOc1ccc(CCNC(=O)c2cc3c(C)nccc3[nH]c2=O)cc1OCC	2	51*	-2	-10	13
CCN(CC)S(=O)(=O)c1ccc(N2CCOCC2)c(NC(=O)c2cccc3ccccc23)c1	7	40	5	-11	12
C=CCNc1cccc2c1S(=O)(=O)N[C@@H](C)CO2	/	-30	/	/	1
COc1ccccc1N1CCN(C(=O)C2CCN(S(=O)(=O)c3ccc4c(c3)CC(C)N4C(C)=O)CC2)CC1 (stereo not drawn)	8	24	5	-11	10
COc1ccccc1CCn1cnc(-c2ccccc2OC)c1CC(C)C	/	7	/	/	34
COc1ccc(C)c2sc(N(CCCN(C)C)C(=O)c3ccc(S(=O)(=O)N4CCc5ccccc5C4)cc3)nc12	4	41	16	-12	48*
COc1cc(/C=C/CN2CCN(Cc3ccc(C)o3)C(CCO)C2)ccc1O (stereo not drawn)	2	-6	0	3	8
O=C(Nc1ccc(C(O)(C(F)(F)F)C(F)(F)F)cc1)c1ccc(Cl)c([N+](=O)[O-])c1	1	57*	-1	-17	6
CCOC(=O)c1ccc(S(=O)(=O)Nc2ccccc2-c2nnn(CC)n2)cc1	/	53*	/	/	4
CCc1nc2ccc(C(=O)Nc3ccc(C(N)=O)cc3)cn2c1N(C)CCC(C)C	/	26	/	/	43*
O=C(CSc1nc(C2CCCCC2)n(-c2ccccc2)n1)NCC(F)(F)F	-2	-13	-2	-3	-2
COc1ccc2sc(-c3ccc(SC)cc3)c(-c3ccc(O)cc3)c2c1	0	58*	1	-12	20
COc1cc(C(=O)Nc2ccc(-c3nnc(-c4ccco4)o3)cc2)cc(OC)c1OC	0	52*	-1	-6	11
Cc1ccc(S(=O)(=O)N2CCC(C(=O)OCC(=O)N(C)C3CCS(=O)(=O)C3)CC2)cc1C (stereo not drawn)	2	-19	1	8	3
COc1ccc(Cc2c(C3CCCCC3)nc3ccc(C)cn23)c(C)c1	/	-38	/	/	3
C/C(=N/NS(=O)(=O)c1ccc(Br)cc1)c1ccc(NC(=O)c2ccc(C)o2)cc1	3	11	6	-11	38*
O=C(COC(=O)[C@H](Cc1ccccc1)NC(=O)c1ccco1)Nc1ccccc1	1	-12	0	-4	6
SMILES	V1R ag counter	TAAR1 antagonist	OXTR ag	OXTR potentiator	TAAR1 ag
CC1(C)S[C@@H]2C(C(=O)OCc3ccccc3)NC(=O)N2C1C(=O)OCc1ccccc1 (stereo partly drawn)	2	51*	1	-10	9
CCOC(=O)COc1ccc(S(=O)(=O)Nc2ccc(C)cc2)cc1	13	7	16	-12	50*
CCOC(=O)C1CCCN(C(=O)Cc2ccc(OC)c(OC)c2)CC1 (stereo not drawn)	/	-8	/	/	2
CCN(C(=O)COc1cc(=O)n(CC)c2ccccc12)c1cc(Cl)ccc1OC	0	49*	-1	-1	8
O=C(N/N=C/c1cccc(OC(=O)c2cccc(Br)c2)c1)c1cccnc1	/	58*	/	/	18
CCCCn1c(=O)[nH]c2nc3cc(N)ccc3nc2c1=O	30*	24	50*	-12	28
COC(=O)[C@]12C[C@H](CC(=O)NCc3ccc(C)o3)C(=O)N(Cc3ccccc3)C1=C[C@H](C1CCCC1)O[C@@H]2C	/	-38	/	/	-2
O=[N+]([O-])c1ccc(N2CCN(Cc3ccccc3)CC2)c2c1no[n+]2[O-]	/	63*	/	/	13
COc1ccccc1NS(=O)(=O)c1ccc2[nH]c(=S)oc2c1	1	-3	1	2	1
CC(C)CCN1C(=O)c2cccc3c(N)ccc(c23)C1=O	170*	78*	128*	-20	149*
O=C(N/N=C/c1cccnc1)c1ccc(NC(=O)C(c2ccccc2)c2ccccc2)cc1	1	57*	0	-8	8
CCOc1cccc(-c2c(C(=O)N/N=C/c3sccc3C)nnn2-c2nonc2N)c1	1	-4	2	-1	31
COc1cc(/C=C(\C#N)c2nc3ccc(C)cc3[nH]2)cc([N+](=O)[O-])c1O	/	5	/	/	7
Cc1cc(/C=C2\NC(=S)N(C)C2=O)ccc1N1CCCC1	79*	83*	69*	-20	142*
O/C(=C\c1nc2ccccc2[nH]1)c1cccs1	0	1	-1	-6	2
CN(c1ccc(C(=O)Nc2cccc(O)c2)cc1)S(=O)(=O)c1ccccc1	8	10	2	-7	12
Cc1cc(C(=O)OCC(=O)NC2CCCCC2)c(C)o1	0	6	-1	5	1
C#C[C@]1(O)CC[C@H]2[C@@H]3CCC4=Cc5oncc5C[C@]4(C)[C@H]3CC[C@@]21C	2	71*	2	-9	38*
O=C1CCCN1CCCNc1nc(NCc2ccccc2)nc2ccsc12	/	105*	/	/	129*
